# In publication PMC8212709 (Clinical and Translational Science, 2021):
# Tests used:
# [1] = Plasma pharmacokinetics of TAK‐020; format: in vivo, human (healthy subjects); conditions: for half-life / Tmax: human, plasma
# Procedure, shortened: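 In the MRD part, healthy subjects took oral test compound q.d. (3.75–60 mg) or placebo, with sampling on days 1 and 9. Plasma levels were measured by validated HPLC-MS/MS (LLOQ 0.10 ng/mL). Noncompartmental parameters used actual sampling times, with geometric mean and %CV for Cmax and AUC. Accumulation ratios were based on Cmax and AUC24, plus the LS-mean ratio AUC24 (day 9):AUC∞ (day 1).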
# [2] = system: FcεRI‐mediated activation of basophils; experiment: Basophil activation test; format: in vivo, human
# [3] = rat, most sensitive toxicological species; nonclinical, no reference given; cited from earlier work
compound,measurement,setting,value
C=CC(=O)N1CC[C@H](Oc2nc(-c3n[nH]c(=O)[nH]3)cc3ccccc23)C1 [TAK‐020],least‐squares means ratio of AUC24 (day 9):AUC∞ (day 1),[1]; MRD,near unity
same,"accumulation ratio based on AUC24 (Rac(AUC24)), geometric mean",[1]; MRD 3.75 to 60 mg q.d.,near unity
same,"accumulation ratio based on Cmax (Rac(Cmax)), geometric mean",[1]; MRD 3.75 to 60 mg q.d.,near unity
same,steady‐state systemic exposure (mean dose‐normalized Cmax and AUC24) vs dose,"[1]; MRD, days 1 and 9",dose‐proportional manner up to 60 mg
same,half-life,"[1]; oral, 3.75 mg, mean t1/2z, MRD, 3.75‐mg dose, day 1",2.59 h
same,half-life,"[1]; oral, 3.75 mg, mean t1/2z, MRD, 3.75‐mg dose, day 9 after q.d. dosing",2.15 h
same,half-life,"[1]; oral, 60 mg, mean t1/2z, MRD, 60‐mg dose, day 1",6.3 h
same,half-life,"[1]; oral, 60 mg, mean t1/2z, MRD, 60‐mg dose, day 9 after q.d. dosing",5.46 h
same,half-life,"[1]; oral, half‐life, doses ≥ 2.5 mg (abstract)",3 to 9 h
same,half-life,"[1]; oral, mean half‐life in plasma, q.d. dosing",2 to 6 h
same,Tmax,"[1]; oral, median Tmax, MRD 3.75 to 60 mg, after a single dose on day 1",0.5 to 0.75 h
same,Tmax,"[1]; oral, median Tmax, MRD 3.75 to 60 mg, day 9 after q.d. dosing",0.75 to 1 h
same,Tmax,"[1]; po, median time to maximum plasma concentration (Tmax), single and multiple doses (abstract)",0.75 to 1 h
same,reduction from baseline in the %CD63‐positive basophils,"[2]; MRD, day 9 after q.d. administration, doses ≥3.75 mg (3.75 to 60 mg)",> 80%
same,reduction in the %CD63‐positive basophils sustained throughout the entire dosing interval (predose to 24 hours postdose),"[2]; MRD, ≥ 45‐mg doses, after multiple dosing for 9 days",≥ 80%
same,reduction in the %CD63‐positive basophils,"[2]; SRD, 0.1‐mg and 0.5‐mg dose groups",essentially no reduction
same,time to return to baseline basophil activity postdose,"[2]; SRD, single doses ≥ 4.4 mg",36 to 72 h
same,reduction from baseline of FcεRI‐mediated activation of basophils (%CD63‐positive basophils),"[2]; SRD, single doses ≥ 4.4 mg (4.4–105 mg)",> 80%
same,no observed adverse effect level exposure limit (total AUC),[3],63 ng·h/mL
